Data from ChEMBL document CHEMBL1130247, “Antirhino/enteroviral vinylacetylene benzimidazoles: a study of their activity and oral plasma levels in mice” (J Med Chem, 1997).
Converted amounts (≈) assume the structure as drawn.

Assays:
[1] = Oral plasma concentration in mice at 100 mg/kg dosage within 4-hr time frame.; assay type: ADME, organism-based; parameters: route oral, dose 100 mg/kg; conditions: mouse
Coxsackievirus [2] = assay: Antiviral activity against coxsackie virus A21; assay type: functional, organism-based
Method in brief: (§1)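 HeLa monolayers in MEM with 5% FBS and 10 mM MgSO4, infected with virus for 1–2 h at room temperature. Overlay of 1.5% agarose mixed 1:1 with 2× MEM (2% FBS) holding graded compound concentrations, diluted in DMSO from a 20 mg/mL stock. Incubated at 37 °C until DMSO-control plaques reached optimal size. Formalin-fixed, crystal violet-stained, plaques counted in duplicate wells. IC50 by Reed–Muench.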

Coxsackievirus [3] = assay: Antiviral activity against coxsackie virus A21M; assay type: functional, organism-based
Coxsackievirus [4] = assay: Antiviral activity against coxsackie virus B3; assay type: functional, organism-based; method in brief: as §1
Human rhinovirus sp. [5] = assay: Antiviral activity against human rhinovirus 16; assay type: functional, organism-based
Human rhinovirus sp. [6] = assay: Antiviral activity against human rhinovirus 1A; assay type: functional, organism-based
Human rhinovirus sp. [7] = assay: Antiviral activity against human rhinovirus 2; assay type: functional, organism-based
rhinovirus B14 = assay: Antiviral activity against human rhinovirus 14 using plaque reduction assay in HeLa cell lines; assay type: functional, organism-based, human rhinovirus type 14; conditions: Rhinovirus B
Enterovirus C = assay: Antiviral activity against poliovirus 1; assay type: functional, organism-based; method in brief: as §1
[8] = Antiviral activity against human rhinovirus 14 (HRV-14) using CPE/XTT assay in human tumor cell lines.; assay type: organism-based, human rhinovirus type 14; conditions: read-out: TC50 (the source's name)
Method in brief: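 Cytopathic-effect assay run by an earlier published method, except that surviving host cells were quantified with XTT substrate instead of crystal violet staining.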

[9] = Oral bioavailability in monkey; assay type: ADME, organism-based; conditions: primates, in vivo
HeLa = assay: Antiviral activity against poliovirus 1 using PV-1 plaque reduction assay in HeLa cell lines; assay type: functional, cell-based; conditions: Homo sapiens; method in brief: as §1

| SMILES | Cmax [1] [ng/mL] | IC50 (Coxsackievirus [2]) [µg/mL] | IC50 (Coxsackievirus [3]; Coxsackievirus, read-out: IC50) [µg/mL] | IC50 (Coxsackievirus [4]) [µg/mL] | IC50 (Human rhinovirus sp. [5]) [µg/mL] | IC50 (Human rhinovirus sp. [6]) [µg/mL] | IC50 (Human rhinovirus sp. [7]) [µg/mL] | IC50 (rhinovirus B14) [µg/mL] | IC50 (Enterovirus C) [µg/mL] | CC50 [8] [µg/mL] | bioavailability [9] [%] | IC50 (HeLa) [µg/mL] | IC50 (Coxsackievirus [3]) [µg/mL] |
| --- | --- | --- | --- | --- | --- | --- | --- | --- | --- | --- | --- | --- | --- |
| C#C/C=C(/c1ccc2nc(N)n(S(=O)(=O)C(C)C)c2c1)c1ccccc1F | 9200 | 0.079 (≈ 0.206 µM) | 0.1 (≈ 0.261 µM) | 0.05 (≈ 0.13 µM) | 0.07 (≈ 0.183 µM) | 0.035 (≈ 0.0913 µM) | 0.05 (≈ 0.13 µM) | 0.092 (≈ 0.24 µM) | 0.045 (≈ 0.117 µM) | 66 (≈ 172 µM) |  |  |  |
| C#C/C=C(/c1ccc2nc(N)n(S(=O)(=O)C(C)C)c2c1)c1cc(F)ccc1F | 9300 | 0.069 (≈ 0.172 µM) | 0.1 (≈ 0.249 µM) | 0.1 (≈ 0.249 µM) | 0.099 (≈ 0.247 µM) | 0.096 (≈ 0.239 µM) | 0.079 (≈ 0.197 µM) | 0.11 (≈ 0.274 µM) | 0.032 (≈ 0.0797 µM) | 63 (≈ 157 µM) |  |  |  |
| C#C/C=C(\c1ccc(F)c(F)c1)c1ccc2nc(N)n(S(=O)(=O)C(C)C)c2c1 | 2900 | 0.247 (≈ 0.615 µM) | 0.22 (≈ 0.548 µM) | 0.1 (≈ 0.249 µM) | 0.55 (≈ 1.37 µM) | 0.12 (≈ 0.299 µM) | 0.23 (≈ 0.573 µM) | 0.19 (≈ 0.473 µM) | 0.082 (≈ 0.204 µM) | 19 (≈ 47.3 µM) |  |  |  |
| C#C/C=C(\c1cccc(C(F)(F)F)c1)c1ccc2nc(N)n(S(=O)(=O)C(C)C)c2c1 | 4900 |  |  |  |  |  |  | 0.4 (≈ 0.923 µM) |  | > 100 |  |  |  |
| C#C/C=C(\c1ccc(OC)c(F)c1)c1ccc2nc(N)n(S(=O)(=O)C(C)C)c2c1 | 9200 | 0.032 (≈ 0.0774 µM) | 0.029 (≈ 0.0701 µM) | 0.035 (≈ 0.0846 µM) | 0.06 (≈ 0.145 µM) | 0.049 (≈ 0.119 µM) | 0.054 (≈ 0.131 µM) | 0.061 (≈ 0.148 µM) | 0.016 (≈ 0.0387 µM) | 5.5 (≈ 13.3 µM) |  |  |  |
| C#C/C=C(\c1ccccc1)c1cc2c(cc1F)nc(N)n2S(=O)(=O)C(C)C | 16000 |  |  |  |  |  |  |  |  | 13 (≈ 33.9 µM) | 46 | 1.5 (≈ 3.91 µM) |  |
| C#C/C=C(\c1ccccc1)c1ccc2nc(N)n(S(=O)(=O)C(C)C)c2c1F | 520 |  |  |  |  |  |  | 2.8 (≈ 7.3 µM) |  | 57 (≈ 149 µM) |  |  |  |
| C#C/C=C(\c1ccc(C)cc1)c1ccc2nc(N)n(S(=O)(=O)C(C)C)c2c1 | 610 |  |  |  |  |  |  | 0.075 (≈ 0.198 µM) |  | 5.7 (≈ 15 µM) |  |  |  |
| C#C/C=C(\c1cc(F)cc(F)c1)c1ccc2nc(N)n(S(=O)(=O)C(C)C)c2c1 | 18000 | 0.19 (≈ 0.473 µM) | 0.23 (≈ 0.573 µM) | 0.14 (≈ 0.349 µM) | 0.26 (≈ 0.648 µM) | 0.12 (≈ 0.299 µM) | 0.18 (≈ 0.448 µM) | 0.17 (≈ 0.423 µM) | 0.12 (≈ 0.299 µM) | 32 (≈ 79.7 µM) |  |  |  |
| C#C/C=C(\c1cccc(F)c1)c1ccc2nc(N)n(S(=O)(=O)N(C)C)c2c1 | 8400 | 0.1 (≈ 0.26 µM) | 0.09 (≈ 0.234 µM) | 0.07 (≈ 0.182 µM) | 0.04 (≈ 0.104 µM) | 0.053 (≈ 0.138 µM) | 0.05 (≈ 0.13 µM) | 0.061 (≈ 0.159 µM) | 0.047 (≈ 0.122 µM) | > 100 |  |  |  |
| C/C=C(\c1ccccc1)c1ccc2nc(N)n(S(=O)(=O)C(C)C)c2c1 | 5100 |  |  |  |  |  |  |  |  |  |  |  |  |
| CC(C)S(=O)(=O)n1c(N)nc2ccc(C(=O)c3cccc(F)c3)cc21 |  |  |  |  |  |  |  | 2.1 (≈ 5.81 µM) |  | 15.9 (≈ 44 µM) |  |  |  |
| C#C/C=C(\c1cccc(F)c1)c1ccc2nc(N)n(S(=O)(=O)C(C)C)c2c1 | 12000 | 0.085 (≈ 0.222 µM) | 0.046 (≈ 0.12 µM) | 0.032 (≈ 0.0835 µM) | 0.057 (≈ 0.149 µM) | 0.027 (≈ 0.0704 µM) | 0.069 (≈ 0.18 µM) | 0.06 (≈ 0.156 µM) | 0.037 (≈ 0.0965 µM) | 5.3 (≈ 13.8 µM) |  |  |  |
| C#C/C=C(\c1cccc(Cl)c1)c1ccc2nc(N)n(S(=O)(=O)C(C)C)c2c1 | 18000 | 0.23 (≈ 0.575 µM) | 0.18 (≈ 0.45 µM) | 0.17 (≈ 0.425 µM) | 0.19 (≈ 0.475 µM) | 0.13 (≈ 0.325 µM) | 0.12 (≈ 0.3 µM) | 0.21 (≈ 0.525 µM) | 0.15 (≈ 0.375 µM) | 20 (≈ 50 µM) |  |  |  |
| CC#C/C=C(\c1cccc(F)c1)c1ccc2nc(N)n(S(=O)(=O)C(C)C)c2c1 | 640 | 0.33 (≈ 0.83 µM) | 0.36 (≈ 0.906 µM) | 0.19 (≈ 0.478 µM) | 0.09 (≈ 0.226 µM) | 0.14 (≈ 0.352 µM) | 0.28 (≈ 0.704 µM) | 0.26 (≈ 0.654 µM) | 0.12 (≈ 0.302 µM) | 3.1 (≈ 7.8 µM) |  |  |  |
| C#C/C=C(\c1ccc(OC(F)(F)F)cc1)c1ccc2nc(N)n(S(=O)(=O)C(C)C)c2c1 | 2000 | 0.22 (≈ 0.489 µM) | 0.5 (≈ 1.11 µM) | 0.7 (≈ 1.56 µM) | 0.22 (≈ 0.489 µM) | 0.26 (≈ 0.578 µM) | 0.35 (≈ 0.779 µM) | 0.55 (≈ 1.22 µM) | 0.27 (≈ 0.601 µM) | 18 (≈ 40 µM) |  |  |  |
| C#C/C=C(\c1ccccc1)c1ccc2nc(N)n(S(=O)(=O)C(C)C)c2c1 |  | 0.037 (≈ 0.101 µM) | 0.089 (≈ 0.244 µM) | 0.1 (≈ 0.274 µM) | 0.039 (≈ 0.107 µM) | 0.033 (≈ 0.0903 µM) | 0.065 (≈ 0.178 µM) | 0.094 (≈ 0.257 µM) | 0.037 (≈ 0.101 µM) | 11 (≈ 30.1 µM) |  |  |  |
| C#C/C=C(\c1ccc(OC)cc1)c1ccc2nc(N)n(S(=O)(=O)C(C)C)c2c1 |  | 0.047 (≈ 0.119 µM) | 0.051 (≈ 0.129 µM) | 0.055 (≈ 0.139 µM) | 0.029 (≈ 0.0733 µM) | 0.03 (≈ 0.0759 µM) | 0.041 (≈ 0.104 µM) | 0.059 (≈ 0.149 µM) | 0.04 (≈ 0.101 µM) | 5.2 (≈ 13.1 µM) |  |  |  |
| C#C/C=C(\c1ccc(F)cc1)c1ccc2nc(N)n(S(=O)(=O)C(C)C)c2c1 | 9200 | 0.1 (≈ 0.261 µM) |  | 0.095 (≈ 0.248 µM) | 0.098 (≈ 0.256 µM) | 0.078 (≈ 0.203 µM) | 0.091 (≈ 0.237 µM) | 0.13 (≈ 0.339 µM) | 0.067 (≈ 0.175 µM) | 5.8 (≈ 15.1 µM) | 23 |  | 0.062 (≈ 0.162 µM) |
| C#C/C=C(\c1ccc(N(C)C)cc1)c1ccc2nc(N)n(S(=O)(=O)C(C)C)c2c1 | 210 | 0.14 (≈ 0.343 µM) | 0.13 (≈ 0.318 µM) | 0.06 (≈ 0.147 µM) | 0.08 (≈ 0.196 µM) | 0.048 (≈ 0.117 µM) | 0.06 (≈ 0.147 µM) | 0.117 (≈ 0.286 µM) | 0.059 (≈ 0.144 µM) | 5.3 (≈ 13 µM) |  |  |  |
| CC(C)S(=O)(=O)n1c(N)nc2ccc(/C(=N/O)c3ccccc3)cc21 [ENVIROXIME] | 890 |  |  |  |  |  |  |  |  |  |  |  |  |
